Where “and” joins values, the source holds several entries; their conditions need not be identical. Equal values may be shown once.
Tested on: HIV-1
Experiment: Phase IIa monotherapy study: antiviral effect
Assay type: in vivo, HIV-1–positive, treatment-naive adults
Conditions: for Plasma HIV-1 RNA change from baseline to nadir, mean (SD): n = 6; for Modeled plasma HIV-1 RNA maximum change (nadir), least squares mean (90% CI): mixed-effects model
Outline: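 Randomized, double-blind, placebo-controlled oral monotherapy, once daily after a moderate-fat meal (≥400 calories, ≥120 from fat) taken 30 minutes before dosing. Part 1: 10 or 200 mg for 10 days. Part 2: 40–140 mg for 7 days, then combination ART from day 8. Plasma HIV-1 RNA endpoints were maximum change and change to day 11 (part 1) or day 8 (part 2). Maximum change was fitted by a mixed-effects linear model; dose–response by an Emax model pooling both parts (ED50).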

[1] = 10 mg once daily, part 1 (10 days)
[2] = 40 mg once daily, part 2 (7 days)
[3] = 80 mg once daily, part 2 (7 days)
[4] = 140 mg once daily, part 2 (7 days)
[5] = 200 mg once daily, part 1 (10 days)

**Q.** Which “Maximum change in HIV-1 RNA” value (10 mg once daily, 10 days) does the source give for C=C(C)[C@@H]1CC[C@]2(NCCN3CCS(=O)(=O)CC3)CC[C@]3(C)[C@H](CC[C@@H]4[C@@]5(C)CC=C(C6=CC[C@@](CF)(C(=O)O)CC6)C(C)(C)[C@@H]5CC[C@]43C)[C@@H]12 [GSK’254] here?
**A.** −0.4 log10

**Q.** And the “Plasma HIV-1 RNA change from baseline to nadir, mean (SD)” value [1]?
**A.** −0.36 (0.25) log10 copies/mL

**Q.** What about the “Modeled plasma HIV-1 RNA maximum change (nadir), least squares mean (90% CI)” value [1] of the same compound?
**A.** −0.34 (−.67 to −.00) log10 copies/mL

**Q.** What about the “Plasma HIV-1 RNA change from baseline to primary endpoint, mean (SD)” value (10 mg once daily, part 1, Day 11, n = 6) of the same compound?
**A.** −0.22 (0.31) log10 copies/mL

**Q.** And the “Maximum change in HIV-1 RNA” value (40 mg once daily, 7 days)?
**A.** −1.2 log10

**Q.** What about the “Plasma HIV-1 RNA change from baseline to nadir, mean (SD)” value [2] of the same compound?
**A.** −1.18 (0.44) log10 copies/mL

**Q.** What about the “Modeled plasma HIV-1 RNA maximum change (nadir), least squares mean (90% CI)” value [2] of the same compound?
**A.** −1.05 (−1.29 to −.82) log10 copies/mL

**Q.** What about the “Plasma HIV-1 RNA change from baseline to primary endpoint, mean (SD)” value (40 mg once daily, part 2, Day 8, n = 6) of the same compound?
**A.** −1.18 (0.44) log10 copies/mL

**Q.** What about the “Maximum change in HIV-1 RNA” value (80 mg once daily, 7 days) of the same compound?
**A.** −1.0 log10

**Q.** And the “Plasma HIV-1 RNA change from baseline to nadir, mean (SD)” value [3]?
**A.** −1.02 (0.33) log10 copies/mL

**Q.** What about the “Modeled plasma HIV-1 RNA maximum change (nadir), least squares mean (90% CI)” value [3] of the same compound?
**A.** −0.94 (−1.16 to −.72) log10 copies/mL

**Q.** What about the “Plasma HIV-1 RNA change from baseline to primary endpoint, mean (SD)” value (80 mg once daily, part 2, Day 8, n = 6) of the same compound?
**A.** −1.02 (0.33) log10 copies/mL

**Q.** And the “Maximum change in HIV-1 RNA” value (140 mg once daily, 7 days)?
**A.** −1.5 log10

**Q.** What about the “Plasma HIV-1 RNA change from baseline to nadir, mean (SD)” value [4] of the same compound?
**A.** −1.49 (0.27) log10 copies/mL

**Q.** What about the “Modeled plasma HIV-1 RNA maximum change (nadir), least squares mean (90% CI)” value [4] of the same compound?
**A.** −1.49 (−1.70 to − 1.28) log10 copies/mL

**Q.** And the “Plasma HIV-1 RNA change from baseline to primary endpoint, mean (SD)” value (140 mg once daily, part 2, Day 8, n = 6)?
**A.** −1.45 (0.24) log10 copies/mL

**Q.** And the “Maximum change in HIV-1 RNA” value (200 mg once daily, 10 days)?
**A.** −2.0 log10

**Q.** And the “Plasma HIV-1 RNA change from baseline to nadir, mean (SD)” value [5]?
**A.** −2.01 (0.33) log10 copies/mL

**Q.** And the “Modeled plasma HIV-1 RNA maximum change (nadir), least squares mean (90% CI)” value [5]?
**A.** −1.93 (−2.24 to −1.62) log10 copies/mL

**Q.** What about the “Plasma HIV-1 RNA change from baseline to primary endpoint, mean (SD)” value (200 mg once daily, part 1, Day 11, n = 6) of the same compound?
**A.** −1.96 (0.34) log10 copies/mL

**Q.** What about the “Maximum mean decline from baseline in HIV-1 RNA” value (10-mg dose) of the same compound?
**A.** 0.36 log10

**Q.** And the “Participants with >1.5-log10 decline in HIV-1 RNA from baseline at Day 8” value (40-mg group (n = 6))?
**A.** 1 participants

**Q.** What about the “Maximum mean decline in HIV-1 RNA” value (140-mg group) of the same compound?
**A.** 1.5 log10

**Q.** What about the “Participants with >1.5-log10 decline in HIV-1 RNA from baseline at Day 8” value (140-mg group (n = 6)) of the same compound?
**A.** 3 participants

**Q.** And the “Maximum mean decline in HIV-1 RNA” value (200-mg group)?
**A.** 2.0 log10

**Q.** What about the “Decline from baseline in HIV-1 RNA at day 11 in all participants” value (200-mg group, day 11) of the same compound?
**A.** > 1.5 log10

**Q.** What about the “Half maximal effective dose (ED50)” value (Emax nonlinear model, maximum change in HIV-1 RNA to day 8 vs dose, once daily) of the same compound?
**A.** 42.67 mg and 42.7 mg and ~ 43 mg

**Q.** What about the “Decline in HIV-1 RNA” value (doses ≥40 mg, regardless of dosing duration) of the same compound?
**A.** ≥ 1 log10

**Q.** And the “Potency as an antiviral (maximum change in HIV-1 RNA)” value (monotherapy)?
**A.** 2 log10

**Q.** What about the “Median time to nadir in HIV-1 RNA” value (part 1 (10 days dosing)) of the same compound?
**A.** 11.5 days

**Q.** And the “Median time to nadir in HIV-1 RNA” value (part 2 (7 days dosing))?
**A.** 8.0 days
